High-throughput results (PubChem)
Hsp70 activator = switches on Hsp70 transcription | HeLa Hsp70 promoter luciferase reporter, luminescence; scaled: vehicle 0, proteasome-inhibitor control 100% | activation, % at 10 µM | 200,000 compounds, 0.04% hits;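 active = activation above the mean across all tested compounds plus 3 SD, cutoff set per campaign, cut at about 5.5% in these data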;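 also: 100% = MG132 at 30 µM as the positive control and 0% = DMSO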
Lmaj promast = Leishmania major promastigote growth inhibition; Leishmania major promastigotes, resazurin fluorescence viability; inhibition, % at 10 µM; 200,000 compounds, 9% hits; AID 1063; in the data active = inhibition above about 50%;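 also: promastigotes grown with compound for 44 hours at 28 °C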
HSF1 activator = increases HSF-1 driven luciferase reporter signal | NIH3T3-HGL HSF-1 luciferase reporter, MG132, 8 h; 100% = twice DMSO control signal | AID 504408 | 300,000 compounds, 1.7% hits | activation, % at 9 µM;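 active = mean replicate activation of at least 50% with a set share of replicates each reaching 50%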;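 also: 0% = median of the neutral control wells and 100% = twice that signal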
HSF1 inh = HSF1 inhibition. NIH3T3-HGL HSE-luciferase, MG132-induced, luminescence 8 h; stronger effect = lower value. 300,000 compounds, 0.77% hits. activity change, negative = inhibition, % at 7.5 µM (by protocol);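 active = more than half of replicate wells show activity change below -50%, luminescence cut by over half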;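 also: luciferase reports HSF-1 transcriptional activity via heat shock element; 0% = median of DMSO wells and -100% = zero luminescence signal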
T cruzi inh = blocks replication of Trypanosoma cruzi; AID 1885; T. cruzi beta-gal in NIH3T3, luminescence, 90 h; 300,000 compounds, 1.4% hits; inhibition, % (concentration not given with the values);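 active = mean inhibition across valid replicates above about 55%, limit read from the data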;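 also: signal also drops with host cell toxicity which is not excluded here; 0% = plate median of DMSO wells and 100% = zero luminescence signal; higher percent means less beta-gal luminescence so fewer parasites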
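System: NIH/3T3 fibroblasts plus reporter T. cruzi. Medium: DMEM plus 2% FBS. Probe or stimulus: 5000 reporter trypomastigotes per well. Compound: single 50 nL compound addition per well in DMSO. Incubation: co-culture of at least 90 h after 3 h attachment. Detection: GalScreen β-gal luminescence, detergent lysis, 60 min. Evaluation: parasite load inhibition, %.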
Active calls of the source: *; ? = inconclusive; / = no result given. Shown is part of a subset that was picked to be rich in hits.

SMILES	Hsp70 activator	Lmaj promast	HSF1 activator	HSF1 inh	T cruzi inh
CN(C)CCCN(C(=O)c1ccco1)c1nc2c(F)cccc2s1	-0.1	2.2	3.0	10.1	?
O=C(c1ccccc1)N1CCN(c2ncnc3sc4c(c23)CCC4)CC1	-0.2	62.7*	1.1	-2.2	-24.6
O=C1C(Cl)=C(NC2CCCCC2)C(=O)N1Cc1ccccc1	-0.1	-6.8	2.5	2.2	21.0
Cc1ccc(NC(=O)C(C)c2ccc([N+](=O)[O-])cc2)cc1Cl (stereo not given)	-0.5	56.0*	-17.2	-11.5	38.5
O=C(Nc1nc2ccc(Cl)cc2s1)C1CCCO1 (stereo not given)	-0.2	10.5	-13.3	-15.2	32.1
Cc1ccc(NC(=O)/C(=C/c2cccc(Br)c2)NC(=O)c2ccco2)cc1	-0.2	90.5*	36.1	15.1	33.0
O=C(COC(=O)CCC(=O)c1ccc(F)cc1)Nc1ccc2[nH]c(=O)[nH]c2c1	/	/	2.3	-6.5	-11.1
Cc1cn(Cc2ccccc2Cn2cc(C)c(=O)[nH]c2=O)c(=O)[nH]c1=O	/	/	70.6*	26.8	-8.8
C/C(CCc1ccccc1)=N/NC(=O)C(=O)NCc1ccccc1	0.4	-2.0	-1.6	-2.0	-7.5
COc1ccc(-n2nc3c(c2NC(=O)c2ccccc2S(=O)(=O)C(F)F)CS(=O)(=O)C3)cc1	/	/	-7.5	-13.9	1.8
CC(C)C(c1nnnn1Cc1ccc(F)cc1)N1CCN(C2CCCC2)CC1 (stereo not given)	-0.2	3.5	-3.6	-3.8	5.9
C=C1/C(=C\C=C2/CCC[C@]3(C)[C@@H]([C@H](C)/C=C/[C@@H](O)C4CC4)CC[C@@H]23)C[C@@H](O)C[C@@H]1O	/	/	-5.5	3.0	17.8
Cn1c(CNc2ccccc2O)nc2ccccc21	0.1	88.6*	80.3*	39.8	-18.5
COc1ccc(COc2ccc3c(C)cc(=O)oc3c2)cc1	/	/	41.7	30.8	0.7
COc1ccccc1Nc1ncnc2ccc(C)cc12	0.0	70.7*	-6.3	-12.2	18.4
O=c1c2ccccc2c(C=NCCCN2CCOCC2)c(O)n1Cc1ccccc1	-0.1	34.2	-21.3	-11.3	12.6
Cc1cccc(C)c1OCC(=O)NCc1nnc(SCC(=O)NC2CCCCC2C)n1C (stereo not given)	0.1	-1.8	93.6*	36.6	1.6
Cc1ccccc1Nc1nnc(SCC(=O)N(C)C2CCS(=O)(=O)C2)s1 (stereo not given)	-0.2	41.9	1.1	-10.3	-5.1
COc1ccc(C(=O)Nc2nc3c(s2)CCCC3)cc1S(=O)(=O)N1CCCc2ccccc21	-0.2	97.4*	11.7	-2.5	48.1
COc1cccc(NC(=O)c2ccnc(N3CCC(C(=O)NCc4ccccc4OC)CC3)c2)c1	/	/	111.2*	66.3	-19.3
Cc1ccc2[nH]cc(/C=C/c3cc[n+](C)cc3)c2c1	/	/	-13.5	-1.6	58.8*
CC(NC(=O)c1cc(Br)ccc1Br)c1ccccc1 (stereo not given)	-0.3	-3.6	0.6	-3.3	-1.7
Cc1ccc(C(=O)CSc2ccccn2)cc1	0.3	-3.4	53.3*	30.8	-13.7
CCOC(=O)C1=C(COC(=O)c2ccc(OC(C)C)cc2)NC(=O)NC1C (stereo not given)	/	/	-3.1	-5.2	0.7
COc1ccc2[nH]c(=O)c(CN(C(=O)NC3CCCCC3)C3CCCC3)cc2c1	0.2	100.0*	8.1	-0.7	9.5
SMILES	Hsp70 activator	Lmaj promast	HSF1 activator	HSF1 inh	T cruzi inh
CC(=O)Nc1ccc(Cc2ccncc2)cc1	-0.5	-0.3	-76.4	-68.7*	-10.1
CC(=O)c1ccc(COC(=O)c2cc3ccccc3oc2=O)cc1	/	/	5.4	7.5	-15.2
Brc1ccccc1OCCCN1CCOCC1	0.1	71.9*	19.7	0.6	15.0
CN(C(=O)COC(=O)CN1C(=O)C2CC=CCC2C1=O)c1ccccc1 (stereo not given)	/	/	-7.8	4.6	-6.6
COCCNC(=O)CN(C(=O)CCC(=O)Nc1ccccn1)c1ccccc1OC	/	/	-7.2	-3.6	-5.3
Cc1cc(NC(=O)CSCC(=O)N(c2cccc(Cl)c2)C(C(=O)NC2CCCCC2)c2ccc(O)c(O)c2)no1 (stereo not given)	-0.3	-3.8	11.2	6.1	16.1
COCCCn1c(SCc2cccc(C(F)(F)F)c2)nc2cc(OC)c(OC)cc2c1=N	0.3	28.1	-1.4	5.1	57.7*
OCCNCc1cc(Br)ccc1OCc1ccc(F)cc1	-0.3	49.6	23.3	-0.1	14.7
COc1ccc(-n2c(C)c(C(C)=O)c(C(C)=O)c2C)cc1	-0.4	-2.7	-72.1	-63.7*	-1.6
NC1=C(O)C(=O)C(c2ccccc2)O1 (stereo not given)	/	/	4.8	0.0	-2.6
O=C(OCc1nc2ccc(Cl)cc2n1CCO)c1ccccc1	-0.2	-1.4	-7.9	0.4	-13.9
Cc1cc(C)cc(N(C(=O)c2nsc(Cl)c2Cl)C(C(=O)NC2CCCC2)c2ccc(O)cc2)c1 (stereo not given)	-0.3	71.0*	10.2	7.6	36.8
CN(CC(=O)Nc1c(Cl)cccc1Cl)C(=O)c1cc(S(=O)(=O)N(C)C)ccc1N1CCCC1	/	/	-1.5	-7.5	1.7
CC(=O)c1coc2ccc(OCCN3CCCCC3)cc12	0.6	91.1*	-9.2	-8.9	12.6
CCCCn1c(N)c(N(CC)C(=O)CCc2ccccc2)c(=O)[nH]c1=O	-0.3	-2.3	7.3	5.8	-22.6
NCCCCCc1nnc(SCC(N)=O)o1	0.0	-3.4	8.4	-5.0	-17.4
COc1ccccc1CCNC(=O)C(=O)c1cn(CC(=O)N2CCOCC2)c2ccccc12	/	/	25.4	17.2	-5.0
COc1ccc2[nH]cc(S(=O)(=O)c3ccc(C)cc3)c2c1	-0.2	0.5	-7.3	3.8	-14.5
Cn1c(-c2ccc(Cl)cc2)cnc1N	0.6	1.8	/	/	-5.1
Cc1ccc(S(=O)(=O)Nc2cc(C(=O)NCCN(C)C)ccc2N2CCCC2)cc1	/	/	-9.6	-3.4	-8.6
CCOC(=O)C1CCCN(CC(O)COCc2ccc3c(c2)OCO3)C1 (stereo not given)	-0.2	19.0	0.5	-4.6	21.1
c1ccc(C2=NNC(=NCc3ccc4c(c3)OCO4)SC2)cc1	-0.1	0.0	6.0	9.7	-8.4
COc1ccc2oc(C(=O)OCC(=O)N(C)C3CCCCC3)c(C)c2c1	/	/	0.4	1.1	-6.0
Cc1ccc2nc3c(cc(S(=O)(=O)c4ccccc4)c(=N)n3Cc3ccco3)c(=O)n2c1	-0.1	80.9*	32.9	31.2	63.4*
COc1ccc(NS(=O)(=O)c2cccc(C(=O)NNC(=O)CNC(=O)c3cccc(C)c3)c2)cc1	/	/	0.3	-2.9	-2.9
COC(=O)c1ccc(NC(=O)c2cn(-c3ccccc3)nc2-c2ccncc2)cc1	-0.1	-1.1	-4.0	-1.6	56.3*
CCOc1cc(S(=O)(=O)N2CCCCC2)ccc1Cl	-0.2	10.9	-10.6	-1.2	-18.2
CC(=O)N1CCC2(CC1)NC(=O)N(c1ccccc1)N2	-0.4	5.1	58.6*	20.5	-11.0
COc1ccc(S(=O)(=O)N2CCC(C(=O)N(CC(C)C)C3CCS(=O)(=O)C3)CC2)cc1OC (stereo not given)	/	/	-9.8	-2.8	3.6
CC(=O)c1cc(CN2CCN(Cc3ccccc3)C(CCO)C2)cs1 (stereo not given)	0.5	65.4*	-3.7	3.6	30.8
